# Reference: ChEMBL document CHEMBL4312019, “Design, synthesis, and evaluation of compounds capable of reducing Pseudomonas aeruginosa virulence” (Eur J Med Chem, 2020)
# The source made the active and inactive calls. The calls are words filed in the database; no cut-off is given here.
# Assays:
# [1] = biological target: Muscarinic acetylcholine receptor M1 (Homo sapiens) (UniProt P11229); experiment: Displacement of [3H]-QNB/[3H]-NMS from human recombinant muscarinic acetylcholine M1 receptor expressed in stable CHO cells incubated for 90 mins by microbeta scintillation counting method; assay type: cell-based
# NIH3T3 = experiment: Cytotoxicity against mouse NIH/3T3 cells measured after 72 hrs by MTT assay; assay type: cell-based; conditions: NIH3T3, 72 h
# [2] = biological target: 5-hydroxytryptamine receptor 1A (Homo sapiens) (UniProt P08908); experiment: Displacement of [3H]-8-OH-DPAT from human recombinant 5HT1A receptor expressed in stable CHO cells at 10 uM incubated for 90 mins by microbeta scintillation counting method; assay type: cell-based
# Outline: (§1)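 Primary radioligand binding screen run by the NIMH Psychoactive Drug Screening Program, with one test level of 10 μM. The read-out was inhibition of radioligand binding at each receptor.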
# [3] = biological target: 5-hydroxytryptamine receptor 1D (Homo sapiens) (UniProt P28221); experiment: Displacement of [3H]-5-CT from human recombinant 5HT1D receptor expressed in HEKT cells at 10 uM incubated for 90 mins by microbeta scintillation counting method; assay type: cell-based; outline: as §1
# [4] = biological target: 5-hydroxytryptamine receptor 1E (Homo sapiens) (UniProt P28566); experiment: Displacement of [3H]-5-HT from human recombinant 5HT1E receptor expressed in stable HEK cells at 10 uM incubated for 90 mins by microbeta scintillation counting method; assay type: cell-based; outline: as §1
# [5] = biological target: 5-hydroxytryptamine receptor 2A (Homo sapiens) (UniProt P28223); experiment: Displacement of [3H]-ketanserin from human recombinant 5HT2A receptor expressed in HEKT cells at 10 uM incubated for 90 mins by microbeta scintillation counting method; assay type: cell-based; outline: as §1
# [6] = biological target: 5-hydroxytryptamine receptor 2B (Homo sapiens) (UniProt P41595); experiment: Displacement of [3H]-LSD from human recombinant 5HT2B receptor expressed in stable HEK cells at 10 uM incubated for 90 mins by microbeta scintillation counting method; assay type: cell-based; outline: as §1
# [7] = biological target: 5-hydroxytryptamine receptor 2C (Homo sapiens) (UniProt P28335); experiment: Displacement of [3H]-Mesulergin from human recombinant 5HT2C receptor expressed in CHO cells at 10 uM incubated for 90 mins by microbeta scintillation counting method; assay type: cell-based; outline: as §1
# [8] = biological target: Alpha-1A adrenergic receptor (Homo sapiens) (UniProt P35348); experiment: Displacement of [3H]-prazosin from human recombinant alpha1A adrenergic receptor at 10 uM incubated for 90 mins by microbeta scintillation counting method; outline: as §1
# [9] = biological target: Alpha-1B adrenergic receptor (Homo sapiens) (UniProt P35368); experiment: Displacement of [3H]-8-OH-DPAT from human recombinant alpha1B adrenergic receptor expressed in HEKT cells at 10 uM incubated for 90 mins by microbeta scintillation counting method; assay type: cell-based; outline: as §1
# [10] = biological target: Alpha-1D adrenergic receptor (Homo sapiens) (UniProt P25100); experiment: Displacement of [3H]-8-OH-DPAT from human recombinant alpha1D adrenergic receptor at 10 uM incubated for 90 mins by microbeta scintillation counting method; outline: as §1
# [11] = biological target: Beta-1 adrenergic receptor (Homo sapiens) (UniProt P08588); experiment: Displacement of [125I]-pindolol from recombinant human beta1 adrenergic receptor expressed in CHO Flp-In cells incubated for 90 mins by microbeta scintillation counting method; assay type: cell-based
# [12] = biological target: Beta-3 adrenergic receptor (Homo sapiens) (UniProt P13945); experiment: Displacement of [3H]-CGP12177 from human recombinant adrenergic beta3 receptor expressed in Flp-In HEK cells incubated for 90 mins by microbeta scintillation counting method; assay type: cell-based
# Rattus norvegicus [13] = species: Rattus norvegicus; experiment: Displacement of [3H]-Flunitrazepam from BZP receptor in rat brain at 10 uM incubated for 90 mins by microbeta scintillation counting method; assay type: tissue-based; outline: as §1
# [14] = biological target: D(1A) dopamine receptor (Homo sapiens) (UniProt P21728); experiment: Displacement of [3H]-SCH23390 from human recombinant dopamine D1 receptor expressed in HEKT cells incubated for 90 mins by microbeta scintillation counting method; assay type: cell-based
# [15] = biological target: D(3) dopamine receptor (Homo sapiens) (UniProt P35462); experiment: Displacement of [3H]-N-methylspiperone from human recombinant dopamine D3 receptor expressed in HEKT cells incubated for 90 mins by microbeta scintillation counting method; assay type: cell-based
# [16] = biological target: D(1B) dopamine receptor (Homo sapiens) (UniProt P21918); experiment: Displacement of [3H]-SCH23390 from human recombinant dopamine D5 receptor expressed in HEKT cells incubated for 90 mins by microbeta scintillation counting method; assay type: cell-based
# [17] = biological target: GABA-A receptor; anion channel (Rattus norvegicus) (UniProt O09028+P15431+P18506+P18508+P19969+P20236+P23574+P23576+P28471+P28473+P30191+P62813+P63079+P63138+Q91ZM7+Q9ES14); experiment: Displacement of [3H]-Muscimol from GABAA receptor in rat brain incubated for 90 mins by microbeta scintillation counting method; assay type: tissue-based
# [18] = biological target: Delta-type opioid receptor (Homo sapiens) (UniProt P41143); experiment: Displacement of [3H]-DADLE from human recombinant DOR receptor expressed in stable HEK cells incubated for 90 mins by microbeta scintillation counting method; assay type: cell-based
# [19] = biological target: Mu-type opioid receptor (Homo sapiens) (UniProt P35372); experiment: Displacement of [3H]-DAMGO from human recombinant MOR receptor expressed in stable HEK cells incubated for 90 mins by microbeta scintillation counting method; assay type: cell-based
# [20] = biological target: Histamine H1 receptor (Homo sapiens) (UniProt P35367); experiment: Displacement of [3H]-Pyrilamine from human recombinant histamine H1 receptor expressed in stable HEK cells incubated for 90 mins by microbeta scintillation counting method; assay type: cell-based
# [21] = biological target: Histamine H3 receptor (Homo sapiens) (UniProt Q9Y5N1); experiment: Displacement of [3H]-alpha-methylhistamine from human recombinant histamine H3 receptor expressed in Flp-In HEK cells incubated for 90 mins by microbeta scintillation counting method; assay type: cell-based
# [22] = biological target: Muscarinic acetylcholine receptor M2 (Homo sapiens) (UniProt P08172); experiment: Displacement of [3H]-QNB/[3H]-NMS from human recombinant muscarinic acetylcholine M2 receptor expressed in stable CHO cells incubated for 90 mins by microbeta scintillation counting method; assay type: cell-based
# [23] = biological target: Muscarinic acetylcholine receptor M3 (Homo sapiens) (UniProt P20309); experiment: Displacement of [3H]-QNB/[3H]-NMS from human recombinant muscarinic acetylcholine M3 receptor expressed in stable CHO cells incubated for 90 mins by microbeta scintillation counting method; assay type: cell-based
# [24] = biological target: Muscarinic acetylcholine receptor M4 (Homo sapiens) (UniProt P08173); experiment: Displacement of [3H]-QNB/[3H]-NMS from human recombinant muscarinic acetylcholine M4 receptor expressed in stable CHO cells incubated for 90 mins by microbeta scintillation counting method; assay type: cell-based
# [25] = biological target: Muscarinic acetylcholine receptor M5 (Homo sapiens) (UniProt P08912); experiment: Displacement of [3H]-QNB/[3H]-NMS from human recombinant muscarinic acetylcholine M5 receptor expressed in stable CHO cells incubated for 90 mins by microbeta scintillation counting method; assay type: cell-based
# [26] = biological target: Sodium-dependent noradrenaline transporter (Homo sapiens) (UniProt P23975); experiment: Displacement of [3H]-Nisoxetine from human recombinant NET receptor expressed in stable HEK cells incubated for 90 mins by microbeta scintillation counting method; assay type: cell-based
# Rattus norvegicus [27] = species: Rattus norvegicus; experiment: Displacement of [3H]-PK11195 from PBR in rat brain incubated for 90 mins by microbeta scintillation counting method; assay type: tissue-based
# Alpha-1B adrenergic receptor (Homo sapiens), sequence (P35368 whole entry): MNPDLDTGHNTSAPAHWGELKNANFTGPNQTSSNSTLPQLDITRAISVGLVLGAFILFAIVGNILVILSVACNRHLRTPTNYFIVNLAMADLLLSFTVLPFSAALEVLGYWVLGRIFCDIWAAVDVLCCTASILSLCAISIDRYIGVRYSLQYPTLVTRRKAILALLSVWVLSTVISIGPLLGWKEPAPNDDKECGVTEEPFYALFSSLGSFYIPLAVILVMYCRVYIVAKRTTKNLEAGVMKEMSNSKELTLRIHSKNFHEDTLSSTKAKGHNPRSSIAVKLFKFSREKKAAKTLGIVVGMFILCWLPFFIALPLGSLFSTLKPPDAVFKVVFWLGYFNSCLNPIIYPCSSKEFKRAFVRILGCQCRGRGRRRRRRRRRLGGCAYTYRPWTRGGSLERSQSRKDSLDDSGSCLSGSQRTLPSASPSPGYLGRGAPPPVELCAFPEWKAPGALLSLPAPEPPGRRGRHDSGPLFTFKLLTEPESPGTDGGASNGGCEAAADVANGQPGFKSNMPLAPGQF
# D(1B) dopamine receptor (Homo sapiens), sequence (P21918 whole entry): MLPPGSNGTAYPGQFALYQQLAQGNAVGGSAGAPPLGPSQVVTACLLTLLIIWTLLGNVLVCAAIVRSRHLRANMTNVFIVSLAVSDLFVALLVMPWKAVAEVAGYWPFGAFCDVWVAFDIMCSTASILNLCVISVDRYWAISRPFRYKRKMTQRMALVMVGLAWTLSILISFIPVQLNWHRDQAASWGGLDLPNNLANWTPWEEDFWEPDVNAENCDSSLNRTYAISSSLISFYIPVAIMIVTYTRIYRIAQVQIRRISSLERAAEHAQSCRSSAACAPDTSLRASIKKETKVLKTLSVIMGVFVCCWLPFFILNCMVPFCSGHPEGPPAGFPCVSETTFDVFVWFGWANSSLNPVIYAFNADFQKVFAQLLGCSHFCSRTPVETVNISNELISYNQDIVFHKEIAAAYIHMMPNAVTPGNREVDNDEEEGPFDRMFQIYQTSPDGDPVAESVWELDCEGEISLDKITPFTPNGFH
# D(3) dopamine receptor (Homo sapiens), sequence (P35462 whole entry): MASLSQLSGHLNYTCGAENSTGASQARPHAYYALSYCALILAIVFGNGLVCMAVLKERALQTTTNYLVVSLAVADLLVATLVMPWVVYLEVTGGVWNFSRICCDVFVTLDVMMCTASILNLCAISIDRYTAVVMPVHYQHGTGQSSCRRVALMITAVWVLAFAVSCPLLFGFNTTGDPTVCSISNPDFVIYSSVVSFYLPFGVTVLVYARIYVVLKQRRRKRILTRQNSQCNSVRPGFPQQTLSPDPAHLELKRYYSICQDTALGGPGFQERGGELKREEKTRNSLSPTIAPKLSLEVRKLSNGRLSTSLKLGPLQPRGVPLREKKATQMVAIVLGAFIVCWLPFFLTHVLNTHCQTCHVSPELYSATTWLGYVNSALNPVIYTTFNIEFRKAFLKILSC
# 5-hydroxytryptamine receptor 2B (Homo sapiens), sequence (P41595 whole entry): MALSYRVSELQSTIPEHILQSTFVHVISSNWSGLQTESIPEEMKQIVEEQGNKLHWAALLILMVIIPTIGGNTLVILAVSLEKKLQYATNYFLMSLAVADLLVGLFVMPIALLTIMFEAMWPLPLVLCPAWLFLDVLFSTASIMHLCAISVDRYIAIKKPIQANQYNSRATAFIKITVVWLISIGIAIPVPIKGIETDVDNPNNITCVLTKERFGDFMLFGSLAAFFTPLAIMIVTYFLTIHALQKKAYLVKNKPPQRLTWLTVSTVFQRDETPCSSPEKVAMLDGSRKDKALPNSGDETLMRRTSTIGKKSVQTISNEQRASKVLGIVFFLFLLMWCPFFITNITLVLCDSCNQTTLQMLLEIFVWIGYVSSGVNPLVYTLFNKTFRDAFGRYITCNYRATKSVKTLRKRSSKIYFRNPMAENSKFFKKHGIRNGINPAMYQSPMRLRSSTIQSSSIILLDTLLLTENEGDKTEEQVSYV
# Histamine H3 receptor (Homo sapiens), sequence (Q9Y5N1 whole entry): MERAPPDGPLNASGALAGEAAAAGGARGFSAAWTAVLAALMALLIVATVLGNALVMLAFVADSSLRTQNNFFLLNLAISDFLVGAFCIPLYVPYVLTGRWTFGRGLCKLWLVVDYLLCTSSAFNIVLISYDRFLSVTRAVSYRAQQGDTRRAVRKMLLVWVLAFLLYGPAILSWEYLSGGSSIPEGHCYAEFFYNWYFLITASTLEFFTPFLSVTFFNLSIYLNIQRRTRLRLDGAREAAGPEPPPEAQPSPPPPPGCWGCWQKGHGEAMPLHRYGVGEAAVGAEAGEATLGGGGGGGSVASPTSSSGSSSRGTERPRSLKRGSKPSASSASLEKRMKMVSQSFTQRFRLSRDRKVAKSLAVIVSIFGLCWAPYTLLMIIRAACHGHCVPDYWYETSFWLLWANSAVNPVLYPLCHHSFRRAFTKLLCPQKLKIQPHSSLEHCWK
# 5-hydroxytryptamine receptor 2A (Homo sapiens), sequence (P28223 whole entry): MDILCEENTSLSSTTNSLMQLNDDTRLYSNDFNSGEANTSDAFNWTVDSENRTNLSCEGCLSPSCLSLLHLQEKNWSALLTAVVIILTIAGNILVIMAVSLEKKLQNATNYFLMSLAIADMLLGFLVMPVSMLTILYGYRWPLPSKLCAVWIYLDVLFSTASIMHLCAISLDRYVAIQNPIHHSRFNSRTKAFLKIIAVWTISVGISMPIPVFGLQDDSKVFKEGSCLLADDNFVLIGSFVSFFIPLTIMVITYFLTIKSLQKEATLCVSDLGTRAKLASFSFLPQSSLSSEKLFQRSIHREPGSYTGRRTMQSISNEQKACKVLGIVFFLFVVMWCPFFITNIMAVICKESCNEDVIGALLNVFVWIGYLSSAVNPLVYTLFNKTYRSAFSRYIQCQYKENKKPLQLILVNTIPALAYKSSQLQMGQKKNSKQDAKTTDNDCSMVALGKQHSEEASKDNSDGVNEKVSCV
# Beta-3 adrenergic receptor (Homo sapiens), sequence (P13945 whole entry, looked up): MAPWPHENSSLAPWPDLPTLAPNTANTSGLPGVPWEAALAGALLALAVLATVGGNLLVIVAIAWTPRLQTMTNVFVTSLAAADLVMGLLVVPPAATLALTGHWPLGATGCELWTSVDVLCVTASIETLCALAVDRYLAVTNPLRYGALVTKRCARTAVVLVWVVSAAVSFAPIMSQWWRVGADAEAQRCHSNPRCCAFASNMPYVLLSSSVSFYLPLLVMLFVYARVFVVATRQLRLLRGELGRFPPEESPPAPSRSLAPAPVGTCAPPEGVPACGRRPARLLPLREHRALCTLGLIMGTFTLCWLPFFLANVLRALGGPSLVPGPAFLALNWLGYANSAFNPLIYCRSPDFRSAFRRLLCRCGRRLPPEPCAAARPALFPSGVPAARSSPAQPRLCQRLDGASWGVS
# Beta-1 adrenergic receptor (Homo sapiens), sequence (P08588 whole entry, looked up): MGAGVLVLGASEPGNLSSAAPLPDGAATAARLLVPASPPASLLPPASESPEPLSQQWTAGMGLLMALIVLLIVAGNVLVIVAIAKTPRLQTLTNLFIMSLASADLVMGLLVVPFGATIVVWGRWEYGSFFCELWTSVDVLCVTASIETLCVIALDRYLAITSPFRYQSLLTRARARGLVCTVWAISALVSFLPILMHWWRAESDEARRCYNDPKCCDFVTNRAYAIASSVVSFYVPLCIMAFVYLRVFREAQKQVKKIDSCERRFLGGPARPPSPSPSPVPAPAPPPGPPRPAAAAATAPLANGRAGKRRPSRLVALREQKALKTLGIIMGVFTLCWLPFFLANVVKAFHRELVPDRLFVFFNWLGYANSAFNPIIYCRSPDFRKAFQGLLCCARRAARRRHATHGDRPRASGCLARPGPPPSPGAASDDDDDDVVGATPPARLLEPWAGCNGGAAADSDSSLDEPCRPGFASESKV
# Histamine H1 receptor (Homo sapiens), sequence (P35367 whole entry): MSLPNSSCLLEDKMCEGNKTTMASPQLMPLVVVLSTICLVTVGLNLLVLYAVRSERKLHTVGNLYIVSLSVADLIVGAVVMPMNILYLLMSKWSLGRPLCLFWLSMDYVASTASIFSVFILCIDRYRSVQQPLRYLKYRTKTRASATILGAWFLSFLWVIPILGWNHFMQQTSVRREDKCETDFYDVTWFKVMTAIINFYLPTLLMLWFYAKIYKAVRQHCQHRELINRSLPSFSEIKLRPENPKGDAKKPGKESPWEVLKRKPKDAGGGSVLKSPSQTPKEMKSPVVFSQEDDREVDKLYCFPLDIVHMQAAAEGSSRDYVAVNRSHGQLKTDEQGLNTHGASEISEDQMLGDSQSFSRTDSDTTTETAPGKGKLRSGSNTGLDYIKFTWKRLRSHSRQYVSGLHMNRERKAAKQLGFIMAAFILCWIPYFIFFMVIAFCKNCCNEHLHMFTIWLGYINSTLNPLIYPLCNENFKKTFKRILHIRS
# 5-hydroxytryptamine receptor 2C (Homo sapiens), sequence (P28335 whole entry): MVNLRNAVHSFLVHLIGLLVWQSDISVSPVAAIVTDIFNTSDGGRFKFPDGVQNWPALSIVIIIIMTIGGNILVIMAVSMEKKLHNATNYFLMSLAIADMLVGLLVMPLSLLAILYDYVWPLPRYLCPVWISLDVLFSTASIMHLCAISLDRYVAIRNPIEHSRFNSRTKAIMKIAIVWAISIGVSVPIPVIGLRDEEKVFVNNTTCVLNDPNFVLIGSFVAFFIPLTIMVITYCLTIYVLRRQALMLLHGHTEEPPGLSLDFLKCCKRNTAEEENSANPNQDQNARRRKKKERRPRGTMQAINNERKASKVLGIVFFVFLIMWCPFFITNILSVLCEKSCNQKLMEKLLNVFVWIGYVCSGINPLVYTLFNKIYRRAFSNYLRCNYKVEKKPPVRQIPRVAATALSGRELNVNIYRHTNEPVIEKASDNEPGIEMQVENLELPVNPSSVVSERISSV
compound,measurement,setting,value
Cn1c2cccc(=O)c-2nc2ccccc21 [PYOCYANIN],inhibition,[1],inactive
same,IC50,NIH3T3,3.66 µg/mL
same,inhibition,[2],inactive
same,inhibition,[3],inactive
same,inhibition,[4],inactive
same,inhibition,[5],inactive
same,inhibition,[6],inactive
same,inhibition,[7],inactive
same,inhibition,[8],inactive
same,inhibition,[9],inactive
same,inhibition,[10],inactive
same,inhibition,[11],inactive
same,inhibition,[12],inactive
same,inhibition,Rattus norvegicus [13],inactive
same,inhibition,[14],inactive
same,inhibition,[15],inactive
same,inhibition,[16],inactive
same,inhibition,[17],inactive
same,inhibition,[18],inactive
same,inhibition,[19],inactive
same,inhibition,[20],inactive
same,inhibition,[21],inactive
same,inhibition,[22],inactive
same,inhibition,[23],inactive
same,inhibition,[24],inactive
same,inhibition,[25],inactive
same,inhibition,[26],inactive
same,inhibition,Rattus norvegicus [27],inactive
